Measured values published in ChEMBL document CHEMBL1141958, “Toll-like receptor 2 antagonists. Part 1: preliminary SAR investigation of novel synthetic phospholipids” (Bioorg Med Chem Lett, 2005).

Tests used:
Toll-like receptor 2 [1] = target: T1, Toll-like receptor 2 (Homo sapiens, UniProt O60603); experiment: Antagonistic potency at TLR2 expressed in HEK293 cells; assay type: functional, cell-based
Toll-like receptor 4 = Toll-like receptor 4 (Homo sapiens, UniProt O00206); experiment: Antagonistic potency at human TLR4 expressed in HEK293 cells; assay type: functional, cell-based
Toll-like receptor 2 [2] = target: T1, Toll-like receptor 2; experiment: Antagonistic activity at TLR in human PBMC; assay type: functional
In short: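 PBMCs purified from heparinized blood of healthy human donors, seeded at 50,000 cells per well. Pam3CysSK4 (50 ng/ml) added together with compound at 30, 10, 3, 1, 0.3, 0.1 and 0.03 µM; 6 h at 37 °C. Supernatants collected by centrifugation, stored at -20 °C, TNFα measured by ELISA.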

Chain of Toll-like receptor 4 (O00206 whole entry): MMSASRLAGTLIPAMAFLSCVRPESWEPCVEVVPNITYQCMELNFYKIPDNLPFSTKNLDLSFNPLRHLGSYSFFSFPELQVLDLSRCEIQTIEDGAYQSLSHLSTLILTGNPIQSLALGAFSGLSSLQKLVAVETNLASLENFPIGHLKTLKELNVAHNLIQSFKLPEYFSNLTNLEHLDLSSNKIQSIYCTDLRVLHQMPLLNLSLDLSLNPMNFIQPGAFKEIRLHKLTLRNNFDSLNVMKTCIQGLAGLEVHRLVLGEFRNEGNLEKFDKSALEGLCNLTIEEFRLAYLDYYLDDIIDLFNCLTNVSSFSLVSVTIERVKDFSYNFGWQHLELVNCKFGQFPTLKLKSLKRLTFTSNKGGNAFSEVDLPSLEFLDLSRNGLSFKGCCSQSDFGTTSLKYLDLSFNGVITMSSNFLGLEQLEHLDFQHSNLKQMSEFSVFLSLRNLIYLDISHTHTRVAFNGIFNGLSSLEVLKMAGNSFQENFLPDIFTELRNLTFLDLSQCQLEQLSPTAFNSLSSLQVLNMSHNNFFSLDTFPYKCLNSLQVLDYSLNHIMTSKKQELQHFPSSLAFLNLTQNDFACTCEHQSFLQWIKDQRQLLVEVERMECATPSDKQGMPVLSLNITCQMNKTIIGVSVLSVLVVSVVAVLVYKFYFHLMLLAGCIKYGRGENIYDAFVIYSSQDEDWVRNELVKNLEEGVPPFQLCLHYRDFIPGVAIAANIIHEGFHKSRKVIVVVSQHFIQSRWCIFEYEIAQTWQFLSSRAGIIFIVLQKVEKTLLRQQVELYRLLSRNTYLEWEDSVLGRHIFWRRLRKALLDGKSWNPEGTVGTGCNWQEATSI
T1 sequence (O60603 whole entry): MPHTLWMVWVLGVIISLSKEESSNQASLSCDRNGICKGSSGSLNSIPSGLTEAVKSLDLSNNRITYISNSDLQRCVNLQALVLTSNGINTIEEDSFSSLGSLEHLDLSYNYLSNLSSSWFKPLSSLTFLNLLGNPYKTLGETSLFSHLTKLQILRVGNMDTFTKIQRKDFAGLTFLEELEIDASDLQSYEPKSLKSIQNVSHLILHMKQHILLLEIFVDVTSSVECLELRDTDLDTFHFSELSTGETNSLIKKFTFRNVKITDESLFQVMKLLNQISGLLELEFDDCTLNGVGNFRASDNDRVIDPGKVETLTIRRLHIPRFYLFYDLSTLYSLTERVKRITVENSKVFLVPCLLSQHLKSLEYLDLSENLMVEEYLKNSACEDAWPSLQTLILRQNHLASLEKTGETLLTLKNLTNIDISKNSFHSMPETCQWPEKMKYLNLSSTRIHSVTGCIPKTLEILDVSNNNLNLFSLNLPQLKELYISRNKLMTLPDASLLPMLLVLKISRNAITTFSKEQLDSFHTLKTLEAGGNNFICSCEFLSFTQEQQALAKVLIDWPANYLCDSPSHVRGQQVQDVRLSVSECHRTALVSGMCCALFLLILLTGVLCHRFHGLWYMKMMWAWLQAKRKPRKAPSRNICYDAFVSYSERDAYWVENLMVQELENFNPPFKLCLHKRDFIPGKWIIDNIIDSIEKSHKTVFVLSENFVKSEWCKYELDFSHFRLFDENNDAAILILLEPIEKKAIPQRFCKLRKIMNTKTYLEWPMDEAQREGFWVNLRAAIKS

Compound | IC50 (Toll-like receptor 2 [1]) [nM] | IC50 (Toll-like receptor 4) [nM] | IC50 (Toll-like receptor 2 [2]) [nM]
CCCCCCCCCCCCCC(=O)O[C@H](COCC[C@@H](CCCCCCC)OC(=O)CCCCCCCCCCC)COP(=O)(O)OCCNC(=O)C(Cc1ccc(O)cc1)C(=O)O (some centres undefined) | 1250 | – | –
CCCCCCCCCCCCCC(=O)N[C@@H](COCC[C@@H](CCCCCCC)OC(=O)CCCCCCCCCCC)COP(=O)(O)OCCNC(=O)C(Cc1ccc(O)cc1)C(=O)O (some centres undefined) | 22000 | 250 | –
CCCCCCCCCCCCCC(=O)N[C@H](COCC[C@@H](CCCCCCC)OC(=O)CCCCCCCCCCC)COP(=O)(O)OCCNC(=O)CCc1ccc(O)cc1 | 2150 | – | –
CCCCCCCCCCCCCC(=O)N[C@H](COCC[C@H](CCCCCCC)OC(=O)CCCCCCCCCCC)COP(=O)(O)OCCNC(=O)C(Cc1ccc(O)cc1)C(=O)O (some centres undefined) | 6460 | 160 | –
CCCCCCCCCCCCCC(=O)N[C@@H](COCC[C@H](CCCCCCC)OC(=O)CCCCCCCCCCC)COP(=O)(O)OCCNC(=O)C(Cc1ccc(O)cc1)C(=O)O (some centres undefined) | 6900 | 80 | –
CCCCCCCCCCCCCC(=O)N[C@@H](COP(=O)(O)OCCNC(=O)C(Cc1ccc(O)cc1)C(=O)O)C(=O)OCC[C@@H](CCCCCCC)OC(=O)CCCCCCCCCCC (some centres undefined) | 950 | – | –
CCCCCCCCCCCCCC(=O)N[C@H](COCC[C@@H](CCCCCCC)NC(=O)CCCCCCCCCCC)COP(=O)(O)OCCNC(=O)C(Cc1ccc(O)cc1)C(=O)O (some centres undefined) | 5200 | – | –
CCCCCCCCCCCCCC(=O)N[C@H](COCC[C@@H](CCCCCCC)OC(=O)CCCCCCCCCCC)COP(=O)(O)OCCNC(=O)C(Cc1ccc(O)cc1)C(=O)O (some centres undefined) | 3070 | 350 | 1600
CCCCCCCCCCCCCC(=O)N[C@@H](COP(=O)(O)OCCNC(=O)C(Cc1ccc(O)cc1)C(=O)O)C(=O)NCC[C@@H](CCCCCCC)OC(=O)CCCCCCCCCCC (some centres undefined) | 900 | – | –
